Structures are written as SMILES.

Assay [1] deals with wild-type SUR2A/Kir6.2 KATP channels expressed in HEK293 cells (UniProt P70170+Q14654). Description: Inside-out patch-clamp of recombinant wild-type KATP channels. The format is cell-based. Conditions: WT. On the technique in general: In patch-clamp work, channel activity is measured electrically.
Assay [2] deals with wild-type SUR2A (NBD1) coexpressed with Kir6.2, HEK293 membranes (Mus musculus, UniProt P70170). In words: 8-azido-[γ-32P]ATP photoaffinity labeling, post-incubation with ADP, wild type. The assay is classed as binding. Conditions: WT; MgADP titration 0.05 to 1.0 mM.
Assay [3] deals with ED mutant SUR2A/Kir6.2 channels. In words: Inside-out patch-clamp of ED domain mutant KATP channels. The format is cell-based. Conditions: ED mutants; 300 μM MgADP, channels inhibited by 300 μM ATP. An outline of the steps:
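SUR2A (wild type or ED-mutated) was transiently cotransfected with Kir6.2 (5 μg:1 μg, plus 0.5 μg GFP reporter) into HEK293 cells grown in DMEM/10% FBS/2 mM glutamine, and recorded 48–72 h later. Inside-out patches at −60 mV, 32 ± 1°C. Pipette (mM): KCl 140, CaCl₂ 1, MgCl₂ 1, HEPES-KOH 5, pH 7.3. Bath (mM): KCl 140, MgCl₂ 1, EGTA 5, HEPES-KOH 5, pH 7.3, with nucleotides and drugs added.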

The test system of assay [4] is ED-mutated SUR2A (entire deletion and Q/N mutants) coexpressed with Kir6.2, HEK293 membranes. In words: 8-azido-[γ-32P]ATP photoaffinity labeling, post-incubation with ADP, ED mutants. The assay is classed as binding. As to conditions: ED-mutated constructs; MgADP 0.05 to 1.0 mM.
For assay [5], the target named is SUR2A entire deletion (Δ948–962)/Kir6.2 KATP channels expressed in HEK293 cells (UniProt P70170+Q14654, DEL948-962). Description: Inside-out patch-clamp of entire ED deletion KATP channels. The format is cell-based. As to conditions: glyburide 10 μM, monophasic response.
For assay [6], the system named is SUR2A entire Q/N mutant/Kir6.2 KATP channels expressed in HEK293 cells. Description: Inside-out patch-clamp of entire Q/N mutant KATP channels. As to conditions: glyburide 10 μM. The format is cell-based.

For `CC(N/C(=N\C#N)Nc1ccncc1)C(C)(C)C` (centres unmarked) [pinacidil], in assay [1] (50 μM pinacidil, 300 μM ATP, relative to activity in the absence of nucleotides), the “Channel activity reversed by pinacidil against ATP inhibition” value was “close to the maximum level”.
In the case of `Nc1ncnc2c1ncn2[C@@H]1O[C@H](COP(=O)([O-])OP(=O)([O-])O)[C@@H](O)[C@H]1O.[Mg+2]` [MgADP], the “Reversal of ATP-induced channel inhibition by MgADP” value in assay [1] (300 μM MgADP, channels inhibited by 300 μM ATP) is given as “readily reversed”; in assay [3], “unable to reverse such inhibition”. Moreover, the “MgADP concentration at maximum increase of 8-azido-[γ-32P]ATP labeling” value in assay [2] is 500 µM. Besides, the “Effect of MgADP on 8-azido-[γ-32P]ATP labeling” value in assay [4] was “did not affect labeling”.
For the molecule `COc1ccc(Cl)cc1C(=O)NCCc1ccc(S(=O)(=O)NC(=O)NC2CCCCC2)cc1` [glyburide], the “Pattern of glyburide blockade in the presence of MgADP” value in assay [1] (glyburide 10 μM, 300 μM MgADP) was “both phases were blunted”. The “Profile of glyburide inhibition in the presence of AMP-PNP” value in assay [1] (glyburide 10 μM, AMP-PNP 50 μM) was “indistinguishable from the effect of glyburide in the absence of nucleotides”. The “Fast phase: instantaneous blockade, fraction of the channel population” value in assay [1] (glyburide 10 μM, no nucleotides) was 59 ± 11%. Moreover, the “Slow phase: gradual dissipation of channel activity” value in assay [1] (glyburide 10 μM, no nucleotides, within 2–3 min) is 93 ± 3%. For the same molecule, the “Glyburide-induced reduction in overall channel activity” value in assay [5] was 21 ± 5%. In addition, the “Glyburide responsiveness compared with wild type” value in assay [6] is listed as “reduced glyburide responsiveness”.

For the origin of these results see PMC2248718 (The Journal of General Physiology, 2008).
